# In article PMC3889329 (Diabetes Therapy, 2013):
# “Also recorded” adds a separate entry of the source.
# Assays:
# [1] = tested on: patients with type 2 diabetes mellitus; assay: Safety and tolerability; type: in vivo, human; conditions: for Diarrhea / Headache / Hypoglycemia / Patients with any AE / Pruritus: N = 9
# Outline: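 This was a double-blind, multiple rising dose trial with patients randomized 3:1 to active or placebo per dose group. Oral dosing was once daily: a single dose on day 1, then days 3–9. Adverse events were recorded, and relatedness was investigator-defined. Hypoglycemia was defined as blood glucose <3.5 mmol/L. An end-of-study examination was done on days 15–21. Analysis was descriptive, randomized set (n = 48).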
# [2] = tested on: patients with type 2 diabetes mellitus; assay: Laboratory electrolyte and lipid measurements; type: in vivo, human; conditions: normalized to a standard reference range
# [3] = tested on: patients with type 2 diabetes mellitus; assay: Urine volume and micturition frequency; type: in vivo, human
# Outline: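 Urine volume and micturition frequency were recorded under controlled fluid intake, with oral once-daily dosing of test compound or placebo taken with 240 mL water. Dosing was a single dose on day 1, then days 3–9. Placebo was given within each dose group at a 3:1 active:placebo randomization.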
# [4] = tested on: patients with type 2 diabetes mellitus; assay: Derived creatinine clearance; type: in vivo, human
# Outline: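 Derived creatinine clearance was calculated from urinary creatinine concentration and volume in timed urine fractions, together with plasma creatinine. It is expressed as […] and given as change from baseline. Dosing was oral, once daily with 240 mL water: a single dose on day 1, then daily on days 3–9.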
# [5] = Pharmacokinetics in plasma and urine; type: in vivo, human
# Outline: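 Plasma was sampled pre-dose on days −2, −1, 1, 2, 3 and 5–9, up to 48 h after the day 1 single dose and up to 72 h after the day 9 dose. Urine was collected on days 1 and 9. Analysis was by HPLC–MS/MS (LLOQ 1.11 nmol/L plasma, 4.44 nmol/L urine). AUC used linear-up/log-down trapezoids. Steady state was assessed from day 5–9 troughs with a log-scale repeated-measures model. n = 36.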
# [6] = tested on: patients with type 2 diabetes mellitus; assay: Urinary glucose excretion; type: in vivo, human; conditions: day 1
# Outline: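 All urine was collected over 24 h on days −2, −1, 1, 8 and 9, extended to 48 h after day 1 and 72 h after day 9. Ae0–24 was measured after a single dose with OGTT (75 g glucose, day 1) and after multiple daily doses, fasting (day 8) or with OGTT (day 9). Results are mean (SD) for the treated set.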
# [7] = tested on: patients with type 2 diabetes mellitus; assay: Oral glucose tolerance test, glucose AUEC1-5; type: in vivo, human; conditions: for Glucose AUEC1–5, change from baseline to day 9: baseline day −1
# Outline: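 For the OGTT, 75 g glucose solution was given after an overnight fast on days −1, 1 and 9, with the test compound or placebo given orally once daily. Glucose AUEC was calculated over 1–5 h after OGTT. Change is from baseline on day −1. Patients were randomized 3:1 to active or placebo per dose group. Analysis was descriptive.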
# SGLT2 = conditions: in vitro, cited from earlier work
# healthy volunteers = conditions: single oral doses; cited from earlier work
smiles,measurement,setting,value
OC[C@H]1O[C@@H](c2ccc(Cl)c(Cc3ccc(O[C@H]4CCOC4)cc3)c2)[C@H](O)[C@@H](O)[C@@H]1O [Empagliflozin],Diarrhea,[1]; 2.5 mg qd,2 (22.2) n (%)
same,Headache,[1]; 2.5 mg qd,0 n (%)
same,Hypoglycemia,[1]; 2.5 mg qd,0 n (%)
same,Patients with any AE,[1]; 2.5 mg qd,6 (66.7) n (%)
same,Pruritus,[1]; 2.5 mg qd,1 (11.1) n (%)
same,Diarrhea,[1]; 10 mg qd,0 n (%)
same,Headache,[1]; 10 mg qd,1 (11.1) n (%)
same,Hypoglycemia,[1]; 10 mg qd,2 (22.2) n (%)
same,Patients with any AE,[1]; 10 mg qd,5 (55.6) n (%)
same,Pruritus,[1]; 10 mg qd,0 n (%)
same,Diarrhea,[1]; 25 mg qd,0 n (%)
same,Headache,[1]; 25 mg qd,2 (22.2) n (%)
same,Hypoglycemia,[1]; 25 mg qd,1 (11.1) n (%)
same,Patients with any AE,[1]; 25 mg qd,5 (55.6) n (%)
same,Pruritus,[1]; 25 mg qd,1 (11.1) n (%)
same,Diarrhea,[1]; 100 mg qd,0 n (%)
same,Headache,[1]; 100 mg qd,0 n (%)
same,Hypoglycemia,[1]; 100 mg qd,0 n (%)
same,Patients with any AE,[1]; 100 mg qd,3 (33.3) n (%)
same,Pruritus,[1]; 100 mg qd,0 n (%)
same,Frequency of AEs,[1]; all patients receiving empagliflozin,52.8%
same,Patients with hypoglycemic events (blood glucose <3.5 mmol/L),"[1]; all within 5 h of OGTT administration, moderate intensity",Three
same,Patients with AE leading to discontinuation of study treatment,"[1]; cellulitis, moderate intensity, not believed related to study medication",1 patient
same,Tolerability,[1]; multiple once-daily oral doses 2.5–100 mg,well tolerated
same,Fatalities or serious AEs,[1]; treatment period,no fatalities or serious AEs
same,Urinary tract or genital tract infections,[1]; treatment period,No urinary tract or genital tract infections were reported
same,"Calcium, mean (SD), last value on treatment",[2]; 2.5 mg qd,2.3 (0.1) mmol/l
same,"HDL-cholesterol, mean (SD), last value on treatment",[2]; 2.5 mg qd,16 (18) mg/dL
same,"Potassium, mean (SD), last value on treatment",[2]; 2.5 mg qd,4.2 (0.3) mmol/l
same,"Sodium, mean (SD), last value on treatment",[2]; 2.5 mg qd,140 (2) mmol/l
same,"Total cholesterol, mean (SD), last value on treatment",[2]; 2.5 mg qd,175 (11) mg/dL
same,"Triglycerides, mean (SD), last value on treatment",[2]; 2.5 mg qd,171 (65) mg/dL
same,"HDL-cholesterol, mean (SD), last value on treatment","[2]; 10 mg qd, N = 8",31 (18) mg/dL
same,"Calcium, mean (SD), last value on treatment",[2]; 10 mg qd,2.3 (0.1) mmol/l
same,"Potassium, mean (SD), last value on treatment",[2]; 10 mg qd,4.4 (0.3) mmol/l
same,"Sodium, mean (SD), last value on treatment",[2]; 10 mg qd,140 (1) mmol/l
same,"Total cholesterol, mean (SD), last value on treatment",[2]; 10 mg qd,171 (25) mg/dL
same,"Triglycerides, mean (SD), last value on treatment",[2]; 10 mg qd,114 (42) mg/dL
same,"Calcium, mean (SD), last value on treatment",[2]; 25 mg qd,2.3 (0.1) mmol/l
same,"HDL-cholesterol, mean (SD), last value on treatment",[2]; 25 mg qd,41 (17) mg/dL
same,"Potassium, mean (SD), last value on treatment",[2]; 25 mg qd,4.1 (0.3) mmol/l
same,"Sodium, mean (SD), last value on treatment",[2]; 25 mg qd,139 (2) mmol/l
same,"Total cholesterol, mean (SD), last value on treatment",[2]; 25 mg qd,174 (13) mg/dL
same,"Triglycerides, mean (SD), last value on treatment",[2]; 25 mg qd,89 (26) mg/dL
same,"Calcium, mean (SD), last value on treatment",[2]; 100 mg qd,2.3 (0.1) mmol/l
same,"HDL-cholesterol, mean (SD), last value on treatment",[2]; 100 mg qd,37 (18) mg/dL
same,"Potassium, mean (SD), last value on treatment",[2]; 100 mg qd,4.5 (0.3) mmol/l
same,"Sodium, mean (SD), last value on treatment",[2]; 100 mg qd,139 (2) mmol/l
same,"Total cholesterol, mean (SD), last value on treatment",[2]; 100 mg qd,174 (11) mg/dL
same,"Triglycerides, mean (SD), last value on treatment",[2]; 100 mg qd,97 (27) mg/dL
same,Mean (SD) micturition day frequency,"[3]; 2.5 mg qd, Day 1, day 07:00–18:59",6.0 (1.2)
same,Mean (SD) micturition night frequency,"[3]; 2.5 mg qd, Day 1, night 19:00–06:59",3.7 (1.5)
same,Mean (SD) micturition day frequency,"[3]; 2.5 mg qd, Day 8, day 07:00–18:59",6.6 (1.8)
same,Mean (SD) micturition night frequency,"[3]; 2.5 mg qd, Day 8, night 19:00–06:59",3.7 (1.2)
same,Mean (SD) micturition day frequency,"[3]; 2.5 mg qd, Day 9, day 07:00–18:59",6.4 (1.9)
same,Mean (SD) micturition night frequency,"[3]; 2.5 mg qd, Day 9, night 19:00–06:59",3.4 (1.3)
same,Mean (SD) micturition day frequency,"[3]; 10 mg qd, Day 1, day 07:00–18:59",8.3 (1.7)
same,Mean (SD) micturition night frequency,"[3]; 10 mg qd, Day 1, night 19:00–06:59",3.8 (0.8)
same,Mean (SD) micturition day frequency,"[3]; 10 mg qd, Day 8, day 07:00–18:59",6.8 (1.6)
same,Mean (SD) micturition night frequency,"[3]; 10 mg qd, Day 8, night 19:00–06:59",4.0 (1.7)
same,Mean (SD) micturition day frequency,"[3]; 10 mg qd, Day 9, day 07:00–18:59",8.9 (1.7)
same,Mean (SD) micturition night frequency,"[3]; 10 mg qd, Day 9, night 19:00–06:59",3.7 (0.5)
same,Mean (SD) micturition day frequency,"[3]; 25 mg qd, Day 1, day 07:00–18:59",7.8 (2.6)
same,Mean (SD) micturition night frequency,"[3]; 25 mg qd, Day 1, night 19:00–06:59",4.3 (1.0)
same,Mean (SD) micturition day frequency,"[3]; 25 mg qd, Day 8, day 07:00–18:59",7.0 (1.6)
same,Mean (SD) micturition night frequency,"[3]; 25 mg qd, Day 8, night 19:00–06:59",4.8 (1.6)
same,Mean (SD) micturition day frequency,"[3]; 25 mg qd, Day 9, day 07:00–18:59",8.2 (2.0)
same,Mean (SD) micturition night frequency,"[3]; 25 mg qd, Day 9, night 19:00–06:59",4.1 (1.4)
same,Mean (SD) micturition day frequency,"[3]; 100 mg qd, Day 1, day 07:00–18:59",7.9 (2.4)
same,Mean (SD) micturition night frequency,"[3]; 100 mg qd, Day 1, night 19:00–06:59",3.6 (1.1)
same,Mean (SD) micturition day frequency,"[3]; 100 mg qd, Day 8, day 07:00–18:59",6.9 (1.5)
same,Mean (SD) micturition night frequency,"[3]; 100 mg qd, Day 8, night 19:00–06:59",4.7 (1.5)
same,Mean (SD) micturition day frequency,"[3]; 100 mg qd, Day 9, day 07:00–18:59",8.4 (2.5)
same,Mean (SD) micturition night frequency,"[3]; 100 mg qd, Day 9, night 19:00–06:59",3.7 (1.0)
same,Change in micturition frequency compared with placebo,[3]; controlled fluid intake conditions,no changes in urine volume or micturition frequency; also recorded: no changes to micturition frequency
same,"Change from baseline in derived creatinine clearance, mean (SD)","[4]; 2.5 mg qd, 16 h",−57.0 (59.4) mL/min 1.73 m^2
same,"Change from baseline in derived creatinine clearance, mean (SD)","[4]; 2.5 mg qd, 166 h, n = 7",360 (620) mL/min 1.73 m^2
same,"Change from baseline in derived creatinine clearance, mean (SD)","[4]; 2.5 mg qd, 184 h",−20.3 (59.2) mL/min 1.73 m^2
same,"Change from baseline in derived creatinine clearance, mean (SD)","[4]; 10 mg qd, 16 h",−28.7 (34.2) mL/min 1.73 m^2
same,"Change from baseline in derived creatinine clearance, mean (SD)","[4]; 10 mg qd, 166 h",12.8 (54.7) mL/min 1.73 m^2
same,"Change from baseline in derived creatinine clearance, mean (SD)","[4]; 10 mg qd, 184 h",−38.4 (36.4) mL/min 1.73 m^2
same,"Change from baseline in derived creatinine clearance, mean (SD)","[4]; 25 mg qd, 16 h",−89.2 (43.2) mL/min 1.73 m^2
same,"Change from baseline in derived creatinine clearance, mean (SD)","[4]; 25 mg qd, 166 h",−40.3 (61.7) mL/min 1.73 m^2
same,"Change from baseline in derived creatinine clearance, mean (SD)","[4]; 25 mg qd, 184 h",−52.4 (45.5) mL/min 1.73 m^2
same,"Change from baseline in derived creatinine clearance, mean (SD)","[4]; 100 mg qd, 16 h",−21.0 (59.3) mL/min 1.73 m^2
same,"Change from baseline in derived creatinine clearance, mean (SD)","[4]; 100 mg qd, 166 h",−10.6 (58.0) mL/min 1.73 m^2
same,"Change from baseline in derived creatinine clearance, mean (SD)","[4]; 100 mg qd, 184 h",−14.4 (55.3) mL/min 1.73 m^2
same,Accumulation at steady state,[5]; 2.5–100 mg qd,up to 23%
same,half-life,"[5]; human, plasma, oral, Mean t 1/2 at steady state, day 9, range over 2.5–100 mg qd",10.3 to 18.8 h
same,Tmax,"[5]; human, plasma, po",1.5 to 3 h
same,Steady state reached by,"[5]; repeated once-daily dosing, trough concentrations days 5–8",≤ 5 days
same,Amount of glucose excreted in the urine over 24 h (Ae0–24),"[6]; 2.5 mg single dose, OGTT conditions",46.3 g
same,Increase in UGE with fourfold dose increase from 2.5 to 10 mg,[6]; single dose,more than a twofold increase
same,Increase in UGE with fourfold dose increase from 25 to 100 mg,[6]; single dose,~1.2 fold
same,"Mean (SD) glucose AUEC1–5, Day 9","[7]; 2.5 mg qd, after OGTT",713 (216) mg h/dL
same,"Glucose AUEC1–5, change from baseline to day 9","[7]; 2.5 mg qd, after OGTT",23.1%
same,"Glucose AUEC1–5, change from baseline to day 9","[7]; 10 mg qd, after OGTT",27.5%
same,"Mean (SD) glucose AUEC1–5, Day 9","[7]; 10 mg qd, n = 8, after OGTT",655 (144) mg h/dL
same,"Mean (SD) glucose AUEC1–5, Day 9","[7]; 25 mg qd, after OGTT",679 (109) mg h/dL
same,"Glucose AUEC1–5, change from baseline to day 9","[7]; 25 mg qd, after OGTT",23.0%
same,"Mean (SD) glucose AUEC1–5, Day 9","[7]; 100 mg qd, after OGTT",817 (126) mg h/dL
same,"Glucose AUEC1–5, change from baseline to day 9","[7]; 100 mg qd, after OGTT",22.9%
same,"pIC50 (SE), inhibition of SGLT2",SGLT2,8.5
same,IC50,"SGLT2; read-out: IC50, inhibition of SGLT2",3.1 nM
same,Tolerability,healthy volunteers,well tolerated
